PKA-R2B activ: PKA-R2B complex activation; P22694+P31323; activation, % at 11.4 µM; hit rate 0.079% among 340,000; AID 504700; PKA-R2B holoenzyme dissociation, Cy5-IP20 fluorescence polarization; R2B truncated from residue 108, S112A mutant; 0% DMSO only, 100% 113 µM cGMP;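 active = activation above a cutoff set at the mean over all compounds plus 3 SD, cut at about 18% in these data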;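 also: higher means more holoenzyme dissociation and a rise in polarization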
CAL PDZ FP-1: blocks peptide binding to human CAL PDZ domain. Q9HD26. purified CAL PDZ, TMR-peptide fluorescence polarization, 1 h. inhibition, % at 20 µM. hit rate 0.02% among 330,000. AID 504414;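 active = highest replicate inhibition of at least 40%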
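Test system: purified CerCALP PDZ construct; Compound dosing: one concentration, 20 µM compound; Also added: TMR-labelled reporter peptide T*-PRC34 bound in PDZ groove; Read-out: inhibition from polarization loss; Controls: unlabelled peptide and DMSO controls; Signal: FP readout, S and P plane fluorescence; Incubation: 1 h at RT.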
PKA-R1A act: activates the PKA-R1A holoenzyme complex | PKA-R1A dissociation, Cy5-IP20 fluorescence polarization; scaled: DMSO 0%, 113 µM cGMP 100% | P00514+P68181 | hit rate 0.083% among 340,000 | activation, % at 11.4 µM;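 active = percent activation above the mean of all tested compounds plus 3 SD, cut at about 19% in these data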;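 also: higher means more PKAc released from R1A so a rise in polarization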
NTR1 ag: agonists of human neurotensin receptor NTR1 | NTR1-U2OS beta-arrestin-GFP spot imaging, agonist mode | activation, % at 20 µM | hit rate 0.17% among 330,000 | AID 493036;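 active = activation at or above 40% of the spot to cytoplasm intensity ratio, with at least 20 cells analyzed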
CAL PDZ FP-2: CAL PDZ (human) peptide binding inhibition. Q9HD26. purified CAL PDZ, TMR-peptide fluorescence polarization, 1 h. inhibition, % at 24.9 µM. hit rate 0.92% among 300,000. AID 602252;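 active = mean inhibition of at least 30% with at least half of replicates also reaching 30%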
dFosB act-1: enhances mouse delta FosB homodimer DNA binding; P13346; purified delta FosB, TAMRA-CDK5 oligo fluorescence polarization; percent of positive-control signal above neutral wells; activation, % at 25 µM; hit rate 0.99% among 340,000; AID 493131;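 active = mean activation above about 17%, with every replicate also reaching it, limit read from the data, passing the limit was not always enough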
Target sequence (P13346 whole entry, looked up): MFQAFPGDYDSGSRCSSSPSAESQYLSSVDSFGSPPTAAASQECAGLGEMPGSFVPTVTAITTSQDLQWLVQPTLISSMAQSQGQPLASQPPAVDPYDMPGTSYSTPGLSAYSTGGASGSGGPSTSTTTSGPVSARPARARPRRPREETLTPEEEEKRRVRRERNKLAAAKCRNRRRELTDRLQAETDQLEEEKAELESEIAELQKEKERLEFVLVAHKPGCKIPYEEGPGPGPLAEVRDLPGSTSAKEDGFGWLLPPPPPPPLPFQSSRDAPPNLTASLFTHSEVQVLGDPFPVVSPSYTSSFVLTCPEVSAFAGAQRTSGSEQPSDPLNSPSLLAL
dFosB act-2: enhances mouse delta FosB homodimer binding to DNA. activation, % at 24.9 µM. shares compounds with dFosB act-1. 2,400 tested, under 10 active. purified delta FosB, TAMRA-CDK5 oligo fluorescence polarization; normalised: neutral wells 0, positive control 100;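 active = highest replicate activation at or above 34% and every replicate reaching that threshold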;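 also: higher polarization means more probe DNA bound by delta FosB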
Hits are given with their value; - = inactive; . = no result given. Only some compounds are listed: those with a hit (about 2% of all), similar ones and a draw of the others.

SMILES	PKA-R2B activ	CAL PDZ FP-1	PKA-R1A act	NTR1 ag	CAL PDZ FP-2	dFosB act-1	dFosB act-2
COc1ccccc1CNC(=O)CSc1nc(N)c(C#N)c(-c2cccs2)c1C#N	-	-	-	-	-	75	-
CCN(CC)CCCn1c2c(c(SCC(=O)Nc3ccc4c(c3)OCO4)nc1=O)CCC2	-	-	-	-	-	-	.
Cc1n[nH]c(C)c1S(=O)(=O)N1CCCC(C(=O)O)C1 (centres undefined)	-	-	-	-	-	-	.
Cc1cccc(NC(=S)N/N=C/c2ccc(Cl)c([N+](=O)[O-])c2)c1	-	-	-	-	-	20	-
O=C1COc2ccc(C(=O)COC(=O)c3sc4ccccc4c3Cl)cc2N1	-	-	-	-	-	94	-
CCOc1ccccc1OCCCC(=O)N(CC)CC(=O)Nc1ccc(NC(C)=O)cc1	-	-	-	-	-	-	.
CNC[C@@H]1OCc2cnnn2CCCC(=O)N([C@H](C)CO)C[C@H]1C	-	.	-	.	.	.	.
CCN(C(=O)COC(=O)CCc1ccccc1OC)c1c(N)n(Cc2ccccc2)c(=O)[nH]c1=O	-	-	-	-	-	28	-
O=[N+]([O-])c1ccc(Nc2nc(N/N=C/c3cccc(F)c3)nc(N3CCCC3)n2)cc1	-	-	-	-	-	120	-
CCn1c(CC(=O)Nc2ccc(OC)cc2)nnc1SCC(=O)N1CCOCC1	-	-	-	-	-	-	.
O=C(O)CCC1c2cc3c4cc2OC2Oc5cc6c(cc51)C(CCC(=O)O)c1cc5c7cc1OC(O6)c1cc6cc(c1)Oc1cc(cc(C(=O)O)c1)Oc1cc8cc(c1)C(Oc1cc(c(cc1C5CCC(=O)O)C3CCC(=O)O)OC(O4)c1cc(cc(c1)Oc1cc(cc(C(=O)O)c1)O8)Oc1cc(cc(C(=O)O)c1)Oc1cc(cc2c1)Oc1cc(cc(C(=O)O)c1)O6)O7 (centres undefined)	.	.	.	-	.	.	.
O=C(NNC(=O)c1ccc(NC(=O)c2ccccc2)cc1)c1ccccc1	.	-	.	-	-	18	-
Nc1nonc1-n1nnc(C(=O)N/N=C/c2c(F)cccc2Cl)c1-c1ccc2c(c1)OCO2	-	-	-	-	-	-	.
COc1ccc(Cn2c(CCC(=O)Nc3ccc(C)c(C)c3)nc3cccnc32)cc1	-	-	-	-	-	18	-
Cc1ccc(NC(=O)Cn2c(=O)n(Cc3ccco3)c(=O)c3ccccc32)c(C)c1	-	-	-	-	-	32	-
Cc1noc(C)c1C(=O)OC(C)C(=O)NC(C)c1ccc(Cl)cc1Cl (centres undefined)	-	-	-	-	.	-	.
COc1ccc(NC(=O)CSc2nc3ccccc3nc2N2CCCC2)cc1Cl	-	-	-	-	.	-	.
O=C(COC(=O)c1ccc2c(c1)C(=O)N(Cc1ccncc1)C2=O)Nc1cccc2ccccc12	-	-	-	-	-	27	-
O=C(Cc1c(Cl)cccc1Cl)NCCc1ccc(Cl)cc1	-	-	-	-	.	20	-
Cc1ccc(OCCC(=O)N(CCC(C)C)c2c(N)n(Cc3ccccc3)c(=O)[nH]c2=O)cc1	-	-	-	-	-	24	-
COCCN1C(=O)C(=O)/C(=C(/O)c2ccc(S(=O)(=O)N3CCCCC3)cc2)C1c1ccc(O)c(OC)c1 (centres undefined)	-	-	-	-	-	-	.
O=C(COC(=O)c1ccc(O)cc1O)NC(=O)NCc1ccccc1	-	-	-	-	-	-	.
NS(=O)(=O)c1ccc(NC(=O)c2cc(-c3cc(Cl)ccc3O)n[nH]2)cc1	-	-	-	-	-	38	-
O=[N+]([O-])c1ccc2c(c1)/C(=N\O)c1ccccc1-2	-	-	-	-	-	27	-
C[C@@H]1CN([C@@H](C)CO)C(=O)c2cc(NC(=O)Nc3ccccc3)ccc2O[C@H]1CN(C)C(=O)Nc1cccc2ccccc12	-	-	-	-	-	-	.
NC(=O)COC(=O)/C=C/c1ccc(S(=O)(=O)N2CCCCCC2)cc1	-	-	-	-	-	-	.
N#Cc1cccc(C(Br)S(=O)(=O)c2ccccc2)c1 (centres undefined)	-	.	-	.	.	.	.
Nc1nonc1-n1nnc(C(=O)N/N=C/c2ccc3c(c2)OCO3)c1-c1ccccc1	-	-	-	-	-	18	-
O=C(NCCN1CCCC1)c1ccc(Cn2c(=S)[nH]c3cc4c(cc3c2=O)OCO4)cc1	-	-	-	-	-	25	-

Compound activity deposited in PubChem BioAssay by several laboratories.
